From PubChem BioAssay
NPY-Y1 antag = NPY-Y1 receptor antagonists, primary screen, cell-based; Neuropeptide Y receptor type 1 (Homo sapiens), P25929; HEK293-CNG Y1 cells, membrane potential fluorescence; NPY at EC95, then isoproterenol; inhibition, % at 3.6 µM; 200,000 compounds, 1% hits;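 active = inhibition above the campaign mean inhibition of all tested compounds plus 3 SD, cut at about 20% in these data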
Target sequence (P25929 whole entry, looked up): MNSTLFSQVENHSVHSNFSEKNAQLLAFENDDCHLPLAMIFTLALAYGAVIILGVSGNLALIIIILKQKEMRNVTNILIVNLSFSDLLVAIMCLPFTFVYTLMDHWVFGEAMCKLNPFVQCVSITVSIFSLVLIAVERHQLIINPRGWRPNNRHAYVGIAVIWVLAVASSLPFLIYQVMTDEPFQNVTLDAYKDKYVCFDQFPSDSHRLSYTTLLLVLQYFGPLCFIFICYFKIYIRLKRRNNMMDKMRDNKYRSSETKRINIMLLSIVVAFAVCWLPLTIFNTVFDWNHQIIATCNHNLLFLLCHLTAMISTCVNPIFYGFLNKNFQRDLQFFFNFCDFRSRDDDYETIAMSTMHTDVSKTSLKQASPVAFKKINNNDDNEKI
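Test system – HEK293 Y1/CNG channel cell line · Also added – NPY agonist 25 nM, then isoproterenol 1 µM plus Ro 20-1724 25 µM · Compound dosing – one concentration, 3.6 µM, in 0.4% DMSO · Schedule – compound incubation 1 h at room temperature, readout 45 min post-stimulation · Technique – fluorescence, membrane potential probe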
NPY-Y2 PAM-ag = NPY-Y2 potentiators or agonists, primary screen, cell-based; Neuropeptide Y receptor type 2 (Homo sapiens), P49146; cells expressing NPY-Y2, potentiator/agonist read-out; activation, % at 3.6 µM; 220,000 compounds, 0.45% hits; AID 1359, 2008; in the data active = activation above about 27%;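 note: cells stimulated with NPY near EC25 plus isoproterenol at EC100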
NPY Y2 blocker = NPY-Y2 receptor antagonists, primary screen, cell-based. inhibition, % at 2.7 µM. NPY-Y2 expressing cells, antagonist mode. 140,000 compounds, 0.99% hits; in the data active = inhibition above about 17%
NPY-Y1 PAM-ag = NPY-Y1 receptor potentiators or agonists, primary screen, cell-based; Neuropeptide Y receptor type 1 (Homo sapiens), P25929; NPY-Y1 expressing cells, potentiator/agonist activation; activation, % at 3.6 µM; 220,000 compounds, 0.37% hits; AID 1304, 2008; in the data active = activation above about 33%, passing the limit was not always enough;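 note: cells stimulated with NPY at EC10 then isoproterenol at EC100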
NPY-Y1 pot conf = NPY-Y1 potentiators or agonists, confirmation, cell-based | 280 compounds, 20% hits | cell-based NPY-Y1 potentiator/agonist assay | shares compounds with NPY-Y1 PAM-ag | AID 1546, 2009 | activation, % at 3.6 µM; in the data active = activation above about 45%;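 note: cells challenged with NPY at its EC10 plus isoproterenol stimulus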
NPY-Y2 counter = NPY-Y2 potentiators or agonists, counter-screen for NPY-Y1 potentiator project, cell-based, fluorescence; shares compounds with NPY-Y1 PAM-ag; HEK293-CNG cells, membrane-potential fluorescence (FLIPR), 1536-well; activation, % at 3.6 µM; 280 compounds, 20% hits; AID 1649, 2009; in the data active = activation above about 33%
NPY-Y1 agonist = NPY-Y1 direct agonists without NPY, confirmation, counter-screen for NPY-Y1 potentiator project, cell-based, fluorescence; 280 compounds, 50% hits; AID 1697, 2009; activation, % at 3.6 µM; HEK293 Y1-CNGC, membrane potential fluorescence, agonist mode; shares compounds with NPY-Y1 PAM-ag;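 active = percent activation above the mean of DMSO-only control wells plus 3 SD of those wells, cut at about 18% in these data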;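 note: cells challenged with isoproterenol plus Ro 20-1724 with no NPY in test wells; Y1 agonism lowers isoproterenol-driven cAMP and reduces probe fluorescence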
NPY-Y2 agonist = NPY-Y2 direct agonists without NPY, counter-screen for NPY-Y1 potentiator project, cell-based, fluorescence | activation, % at 3.6 µM | AID 1698, 2009 | shares compounds with NPY-Y1 PAM-ag | 280 compounds, 67% hits | HEK293 Y2-CNGC, membrane potential fluorescence, agonist mode;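 active = activation above the solvent-only control wells' mean plus 3 SD, cut at about 11% in these data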;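 note: agonism lowers cAMP so well fluorescence drops in active wells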
CNGC counter = CNGC cAMP sensor activity inhibitors, counter-screen for NPY-Y1 potentiator/agonist project, cell-based, HEK293-CNG parental, membrane potential fluorescence, Y1 set. shares compounds with NPY-Y1 PAM-ag. isoproterenol cAMP. inhibition, % at 3.6 µM. 280 compounds, 42% hits. AID 1704, 2009;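 active = inhibition above the mean of stimulated solvent-only control wells plus 3 SD, cut at about 22% in these data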
A number is an active result; - = inactive; . = not tested or not shown. Rows were chosen to be rich in hits. Some 1.9% of all compounds tested hit in one or more screens of this group.

SMILES | NPY-Y1 antag | NPY-Y2 PAM-ag | NPY Y2 blocker | NPY-Y1 PAM-ag | NPY-Y1 pot conf | NPY-Y2 counter | NPY-Y1 agonist | NPY-Y2 agonist | CNGC counter
CSc1ccc(C2NC(=O)c3c(sc4c3CCN(C)C4)N2)cc1 (centres undefined) | - | - | - | 42 | - | - | - | - | -
Cc1cc(C)c(NC(=O)c2ccc(CN3CCc4ccccc4C3)cc2)c(C)c1 | - | - | - | 57 | - | - | - | - | -
N#Cc1c(NC(=O)c2ccc(Cn3cc(Br)cn3)o2)sc2c1CCCCC2 | - | - | - | - | . | . | . | . | .
Cc1cccc(N2C(=S)NC3c4cc(Cl)ccc4OC2(C)C3C(=O)N(C)C)c1 (centres undefined) | - | - | . | 42 | 59 | - | 44 | 33 | 47
COC(=O)COc1ccc(/C=C2/NC(=O)N(CC(=O)OC)C2=O)cc1 | - | - | . | 49.1 | 117.6 | 89.8 | 102.9 | 89.1 | 96.4
COc1ccc(-c2nc3ccccc3n2Cc2ccccc2)cc1 | - | - | - | - | . | . | . | . | .
COc1cccc(NC(=O)C(Sc2nnc(-c3ccncc3)n2-c2ccc(Cl)cc2)c2ccccc2)c1 (centres undefined) | - | - | - | 52 | 60 | 54 | 63 | 40 | 60
CCOC(=O)c1c(N/N=C/c2ccncc2)n[nH]c1C | - | - | - | - | . | . | . | . | .
Cc1ccc2nc(SC(C(=O)c3ccccc3)c3ccccc3)nc(C)c2c1 (centres undefined) | - | - | - | - | . | . | . | . | .
CCCCn1nnc(NC(=O)C(c2ccccc2)c2ccccc2)n1 | - | - | . | 64 | - | - | - | - | -
CCN(CC)C(=O)CSc1nc2cc3c(cc2c(=O)n1CCCCCC(=O)NCc1ccc(OC)cc1)OCO3 | - | - | . | - | . | . | . | . | .
O=C1/C(=C\c2ccc(O)c(O)c2)N=C2CCCCCN12 | . | - | . | - | . | . | . | . | .
COc1ccc(C(=O)N/N=C(\CCC(=O)O)c2ccc(C(C)(C)C)cc2)cc1OC | - | - | . | - | . | . | . | . | .
CCOc1ccc(C(=O)Nc2ccc(N3CCN(C)CC3)cc2)cc1Br | - | - | - | 37.2 | - | - | 23.0 | 22.0 | 26.4
COc1cc(C2=NOC(C(=O)NCc3cccs3)C2)cc(OC)c1OC (centres undefined) | - | - | - | - | . | . | . | . | .
CN1CCN(CC(O)COc2ccc(C34CC5CC(CC(C5)C3)C4)cc2)CC1 (centres undefined) | - | - | . | - | . | . | . | . | .
Cn1nc(C(F)(F)F)c(-c2ccc(F)cc2)c1NC(=O)c1ccco1 | . | - | . | - | . | . | . | . | .
Cc1c(/C=N/Nc2nc3ccccc3[nH]2)c2ccccc2n1C | . | - | . | 56 | 47 | 41 | 35 | 43 | 34
OCCC1CN(CC#Cc2ccccc2)CCN1C1CCCC1 (centres undefined) | - | - | . | 102 | - | - | - | - | -
O=C(NCC1CCCO1)c1onc(CSc2ccccc2)c1C(=O)O (centres undefined) | - | - | - | - | . | . | . | . | .
Cc1ccc(O)c(N=Nc2ccc(S(=O)(=O)N3CCCC3)cc2)c1 | . | - | . | 45 | 45 | - | 30 | 42 | 27
CCOC(=O)C1C(C)=C(Nc2ccc(OC)cc2)C(=O)N1c1ccc(OC)cc1 (centres undefined) | - | - | - | - | . | . | . | . | .
Fc1cc(NC(=S)NCc2ccc(CNC(=S)Nc3ccc(Cl)c(F)c3)cc2)ccc1Cl | . | - | . | 52 | 71 | 51 | 55 | 57 | 55
Cc1ccccc1Oc1cc(NC(=O)CCCn2nc(C)c([N+](=O)[O-])c2C)cc([N+](=O)[O-])c1 | - | - | - | - | . | . | . | . | .
COc1ccccc1-c1cc(C(F)(F)F)nc(S(C)(=O)=O)n1 | - | - | - | - | . | . | . | . | .
SMILES | NPY-Y1 antag | NPY-Y2 PAM-ag | NPY Y2 blocker | NPY-Y1 PAM-ag | NPY-Y1 pot conf | NPY-Y2 counter | NPY-Y1 agonist | NPY-Y2 agonist | CNGC counter
CCN(CC)c1ccc(/C=C(/C#N)c2nc3ccc(C)cc3[nH]2)c(OC(C)C)c1 | - | - | - | 44 | 52 | 38 | 28 | 45 | 30
CC(C)CN1CCN(Cc2cccn2-c2ccccn2)CC1CCO (centres undefined) | - | - | . | - | . | . | . | . | .
O=C(Nc1cccnc1)c1ccc(COc2cc(Cl)ccc2Cl)o1 | - | - | - | 54.4 | - | - | - | 16.2 | -
COc1cc(OC)cc(C(=O)NC(=S)Nc2ccc(NC(=O)c3ccco3)cc2)c1 | - | - | - | - | . | . | . | . | .
O=C1c2cccc3cccc(c23)C(=O)N1CCN1CCN(CC(O)COCc2ccc(Cl)cc2)CC1 (centres undefined) | - | - | - | 37.2 | - | 45.7 | 30.6 | 57.2 | 47.4
CC(C)Cc1nc(N2CCN(C(=O)C(C)C)CC2)c(C#N)c2c1CCC2 | - | - | - | 31 | - | - | - | - | -
COc1ccc(Oc2c(Cl)cnn(-c3ccc(Cl)c(Cl)c3)c2=O)cc1 | - | - | - | 81.7 | 77.6 | 49.2 | 61.3 | 43.2 | 64.5
CCC(C)(C(=O)NC1CCCC1)N(Cc1cccs1)C(=O)c1ccccn1 (centres undefined) | - | - | . | - | . | . | . | . | .
O=C(O)CCSc1nnc(-c2ccc3c(c2)OCO3)o1 | - | - | - | - | . | . | . | . | .
Cc1cccc(C)c1Nc1c(-c2ccccn2)nc2ccccn12 | - | - | . | 46 | 48 | 34 | 39 | 41 | 31
O=C(CSCSCC(=O)Nc1ccc2c(c1)OCO2)Nc1ccc2c(c1)OCO2 | - | - | - | 46.1 | - | - | - | - | -
Cc1cccc(N(C(=O)Nc2ccc(Cl)cc2)C2=NCC(C)S2)n1 (centres undefined) | - | - | . | 36.9 | - | - | - | 11.6 | -
CCCN1C(=O)/C(=C/c2ccc(OCC(=O)OCC)cc2)NC1=S | - | - | . | 78 | 122 | 101 | 110 | 105 | 100
OCCC1CN(Cc2cccn2-c2ccccn2)CCN1C1CCCC1 (centres undefined) | - | - | . | - | . | . | . | . | .
N#C/C(=C(/O)c1cc2ccccc2o1)c1nc2ccccc2s1 | . | - | . | 49 | - | - | - | 11 | -
CCOc1ccc(Nc2nc(Nc3ccc(O)cc3)nc(C)c2[N+](=O)[O-])cc1 | - | - | . | 40 | - | - | - | 16 | -
